{"data": "Measured values collected from several papers"}
{"Compound": "O=C(CSc1nc2ccccc2s1)N/N=C/c1ccc(OCC(=O)Nc2ccc(Br)cc2)cc1", "cell line": "CAPAN-1", "observed": "cell growth or viability", "technique": "MTS", "time": "72 h", "IC50": "10200 nM"}
{"Compound": "FC(F)(F)c1cc(OCc2cc(-c3ccccn3)no2)c2ccccc2n1", "cell line": "CAPAN-1", "observed": "cell growth or viability", "technique": "MTS", "time": "72 h", "IC50": "> 100000 nM"}
{"Compound": "COc1ccc(N(C)c2nc(C)nc3ccccc23)cc1OCCCC(=O)NO", "cell line": "MP46", "observed": "cell growth or viability", "technique": "ATP luminescence", "time": "72 h", "IC50": "94.8 nM"}
{"Compound": "O=c1cc(OCc2cc(-c3ccccn3)no2)c2ccccc2o1", "cell line": "CAPAN-1", "observed": "cell growth or viability", "technique": "MTS", "time": "72 h", "IC50": "> 100000 nM"}
{"Compound": "O=C(NO)c1ccc(Cn2cnc3c(Nc4cccc([N+](=O)[O-])c4)ncnc32)cc1", "cell line": "THP-1", "observed": "cell growth or viability", "technique": "MTT", "time": "72 h", "IC50": "530 nM"}
{"Compound": "Cc1noc2c1-c1ccc(-c3cnn(C)c3)cc1C(c1ccc(Cl)cc1)=N[C@H]2CC(N)=O", "cell line": "MP46", "observed": "cell growth or viability", "technique": "ATP luminescence", "time": "72 h", "IC50": "248 nM"}
{"Compound": "CCOc1ccc(Nc2c3c(nc4ccccc24)CCC3)cc1", "cell line": "THP-1", "observed": "cell growth or viability", "time": "72 h", "IC50": "18600 nM"}
{"Compound": "O=C(CSc1nc2ccccc2s1)N/N=C/c1ccc(OCC(=O)Nc2ccc([N+](=O)[O-])cc2)cc1", "cell line": "CAPAN-1", "observed": "cell growth or viability", "technique": "MTS", "time": "72 h", "IC50": "29400 nM"}
{"Compound": "COc1ccc(C[C@H](N)C(=O)N[C@H]2[C@@H](O)[C@H](n3cnc4c(N(C)C)ncnc43)O[C@@H]2CO)cc1", "cell line": "THP-1", "observed": "cell growth or viability", "time": "72 h", "IC50": "2030 nM"}
{"Compound": "CC(C)(C)c1cc(/C=C2\\SC(N)=NC2=O)cc(C(C)(C)C)c1O", "cell line": "HepaRG", "observed": "reactive oxygen species", "mode": "inhibitor", "time": "16 h", "IC50": "830 nM"}
{"Compound": "O=C(NO)c1ccc(Cn2cnc3c(Nc4ccc(Cl)cc4)ncnc32)cc1", "cell line": "THP-1", "observed": "cell growth or viability", "technique": "MTT", "time": "72 h", "IC50": "190 nM"}
{"Compound": "Cc1noc(C)c1-c1cc(C(O)(c2ccccn2)c2ccccn2)c2nc(C3CC3)[nH]c2c1", "cell line": "MP46", "observed": "cell growth or viability", "technique": "ATP luminescence", "time": "72 h", "IC50": "71.2 nM"}
{"Compound": "O=C(CSc1nc2ccccc2s1)N/N=C/c1ccc(OCC(=O)Nc2cccc(Br)c2)cc1", "cell line": "CAPAN-1", "observed": "cell growth or viability", "technique": "MTS", "time": "72 h", "IC50": "> 100000 nM"}
{"Compound": "CC1(COc2ccc(CC3SC(=O)NC3=O)cc2)CCCCC1 (centres unmarked)", "cell line": "HepaRG", "observed": "reactive oxygen species", "mode": "inhibitor", "time": "16 h", "IC50": "11100 nM"}
{"Compound": "N#Cc1ccc(-c2cc(COc3cc(C(F)(F)F)nc4ccccc34)on2)cc1", "cell line": "CAPAN-1", "observed": "cell growth or viability", "technique": "MTS", "time": "72 h", "IC50": "22500 nM"}
{"Compound": "CC(C)C[C@H](NC(=O)[C@H](Cc1ccccc1)NC(=O)c1cnccn1)B(O)O", "cell line": "MP46", "observed": "cell growth or viability", "technique": "ATP luminescence", "time": "72 h", "IC50": "3.52 nM"}
{"Compound": "N#Cc1ccc(-c2cc(COc3cc(=O)oc4ccccc34)on2)cc1", "cell line": "CAPAN-1", "observed": "cell growth or viability", "technique": "MTS", "time": "72 h", "IC50": "> 100000 nM"}
{"Compound": "CC1(P2(=O)CCCCC2)C=CCC=C1", "cell line": "SW-620", "observed": "cell growth or viability", "technique": "MTT", "time": "72 h", "IC50": "> 100000 nM"}
{"Compound": "Clc1ccc(-c2cc(CNc3cccc4cccnc34)on2)c(Cl)c1", "cell line": "CAPAN-1", "observed": "cell growth or viability", "technique": "MTS", "time": "72 h", "IC50": "14900 nM"}
{"Compound": "CSC(=O)c1cccc2nnsc12", "cell line": "HepaRG", "observed": "reactive oxygen species", "mode": "inhibitor", "time": "16 h", "IC50": "10700 nM"}
{"Compound": "COc1cccc2c1C(=O)c1c(O)c3c(c(O)c1C2=O)C[C@@](O)(C(=O)CO)C[C@@H]3O[C@H]1C[C@H](N)[C@H](O)[C@H](C)O1", "cell line": "MCF7", "observed": "cell growth or viability", "technique": "MTT", "time": "48 h", "IC50": "5180 nM"}
{"Compound": "Nc1ccn([C@@H]2O[C@H](CO)[C@@H](O)C2(F)F)c(=O)n1", "cell line": "MP46", "observed": "cell growth or viability", "technique": "ATP luminescence", "time": "72 h", "IC50": "169 nM"}
{"Compound": "CC(C)(C)c1cnc(CSc2cnc(NC(=O)C3CCN(C(=O)CCCCCCCN4Cc5cc6c(cc5C4)C(=O)N(C4CCC(=O)NC4=O)C6=O)CC3)s2)o1 (centres unmarked)", "cell line": "SJSA-1", "observed": "cell growth or viability", "technique": "MTT", "IC50": "174 nM"}
{"Compound": "COc1cccc2c1C(=O)c1c(O)c3c(c(O)c1C2=O)C[C@@](O)(C(=O)CO)C[C@@H]3O[C@H]1C[C@H](N)[C@H](O)[C@H](C)O1", "cell line": "SW-620", "observed": "cell growth or viability", "technique": "MTT", "time": "72 h", "IC50": "300 nM"}
{"Compound": "COc1ccc(Nc2ncnc3c2ncn3Cc2ccc(C(=O)NO)cc2)cc1", "cell line": "THP-1", "observed": "cell growth or viability", "technique": "MTT", "time": "72 h", "IC50": "420 nM"}
{"Compound": "Cc1cc2c(C(=O)O)cccc2n1-c1nc2c(c(NCc3ccccc3)n1)CCCN2", "cell line": "SW-620", "observed": "cell growth or viability", "time": "72 h", "IC50": "2100 nM"}
{"Compound": "N/C(=N\\O)c1ccc(-c2cc(CNc3cccc4cccnc34)on2)cc1", "cell line": "CAPAN-1", "observed": "cell growth or viability", "technique": "MTS", "time": "72 h", "IC50": "4700 nM"}
{"Compound": "CCS(=O)(=O)Nc1ccc(Oc2ccc(F)cc2F)c(-c2cn(C)c(=O)c3[nH]ccc23)c1", "cell line": "MP46", "observed": "cell growth or viability", "technique": "ATP luminescence", "time": "72 h", "IC50": "89.2 nM"}
{"Compound": "FC(F)(F)c1cc(OCc2cc(-c3ccc(Cl)cc3Cl)no2)c2ccccc2n1", "cell line": "CAPAN-1", "observed": "cell growth or viability", "technique": "MTS", "time": "72 h", "IC50": "> 100000 nM"}
{"Compound": "O=C(NO)c1ccc(Cn2cnc3c(Nc4ccc(Br)cc4F)ncnc32)cc1", "cell line": "THP-1", "observed": "cell growth or viability", "technique": "MTT", "time": "72 h", "IC50": "930 nM"}
{"Compound": "O=c1cc(OCc2cc(-c3ccccc3)no2)c2ccccc2o1", "cell line": "CAPAN-1", "observed": "cell growth or viability", "technique": "MTS", "time": "72 h", "IC50": "> 100000 nM"}
{"Compound": "O=[N+]([O-])c1ccc(Sc2cccc[n+]2[O-])c2nonc12", "cell line": "MP46", "observed": "cell growth or viability", "technique": "ATP luminescence", "time": "72 h", "IC50": "2790 nM"}
